Measured values taken from ChEMBL document CHEMBL5303300, “EUbOPEN Chemogenomics Library - Multiplex” (2023).
Several values for one entry are separate records, joined by “and”; a condition that tells them apart may be missing. Identical values can stand only once.

Assays:
HEK-293T = assay: Multiplex assay against HEK293T; type: toxicity, cell-based; settings: human, number of replicates 2
In short: (§1)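 Live cells were stained at seeding with Hoechst33342, BioTracker Green Microtubule Cytoskeleton Dye, MitoTracker Red and Annexin V Alexa Fluor 680, then imaged on a CQ1 microscope at 37°C and 5% CO2 after compound addition. CellPathfinder machine-learning gating split cells into Hoechst high-intensity objects or normal cells. Normal cells were split into healthy, pyknosed or fragmented nuclei, and pyknosed cells into mitotic or apoptotic. Tubulin, mitochondrial-mass and membrane-permeability phenotypes are per cents of healthy-nucleus cells.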

U2OS = assay: Multiplex assay against U2OS; type: toxicity, cell-based; settings: human, number of replicates 2; in short: as §1
[1] = 12 h, 1 µM, compound concentration 1 uM
[2] = 12 h, 10 µM, compound concentration 10 uM
[3] = 24 h, 1 µM, compound concentration 1 uM
[4] = 24 h, 10 µM, compound concentration 10 uM
[5] = 48 h, 1 µM, compound concentration 1 uM
[6] = 48 h, 10 µM, compound concentration 10 uM

## COC(=O)c1ccc2c(c1)NC(=O)/C2=C(\Nc1ccc(-c2nccn2C)cc1)c1ccccc1
HEK-293T; [1]
  Population Apoptotic (%): 50% and 35%
  Population Fragmented Nuclei (%): 3% and 2%
  Population Healthy Nuclei (%): 86%
  Population Hoechst High Intensity Objects (%): 4%
  Population Membrane Permeable-Phenotype (%): 4% and 3%
  Population Mitochondria Different-Phenotype (%): 20% and 17%
  Population Mitotic Cells (%): 49% and 64%
  Population Normal (%): 95%
  Population Pyknosed Nuclei (%): 10% and 11%
  Population Tubulin-Different-Phenotype (%): 52% and 51%
  Total Cell Count: 677 and 686
HEK-293T; [2]
  Population Apoptotic (%): 53% and 62%
  Population Fragmented Nuclei (%): 2% and 4%
  Population Healthy Nuclei (%): 83% and 81%
  Population Hoechst High Intensity Objects (%): 10% and 11%
  Population Membrane Permeable-Phenotype (%): 6% and 5%
  Population Mitochondria Different-Phenotype (%): 37% and 38%
  Population Mitotic Cells (%): 46% and 37%
  Population Normal (%): 89% and 88%
  Population Pyknosed Nuclei (%): 13% and 14%
  Population Tubulin-Different-Phenotype (%): 88% and 93%
  Total Cell Count: 504 and 530
HEK-293T; [3]
  Population Apoptotic (%): 30% and 31%
  Population Fragmented Nuclei (%): 5% and 3%
  Population Healthy Nuclei (%): 87% and 88%
  Population Hoechst High Intensity Objects (%): 6% and 7%
  Population Membrane Permeable-Phenotype (%): 4% and 1%
  Population Mitochondria Different-Phenotype (%): 8% and 5%
  Population Mitotic Cells (%): 69% and 68%
  Population Normal (%): 93% and 92%
  Population Pyknosed Nuclei (%): 6% and 8%
  Population Tubulin-Different-Phenotype (%): 35% and 36%
  Total Cell Count: 1123 and 936
HEK-293T; [4]
  Population Apoptotic (%): 55% and 74%
  Population Fragmented Nuclei (%): 6% and 5%
  Population Healthy Nuclei (%): 79% and 80%
  Population Hoechst High Intensity Objects (%): 9% and 11%
  Population Membrane Permeable-Phenotype (%): 3% and 4%
  Population Mitochondria Different-Phenotype (%): 27% and 38%
  Population Mitotic Cells (%): 44% and 25%
  Population Normal (%): 90% and 88%
  Population Pyknosed Nuclei (%): 13% and 14%
  Population Tubulin-Different-Phenotype (%): 81% and 89%
  Total Cell Count: 660 and 604
HEK-293T; [5]
  Population Apoptotic (%): 28% and 24%
  Population Fragmented Nuclei (%): 12% and 9%
  Population Healthy Nuclei (%): 84% and 87%
  Population Hoechst High Intensity Objects (%): 9%
  Population Membrane Permeable-Phenotype (%): 4% and 3%
  Population Mitochondria Different-Phenotype (%): 0% and 1%
  Population Mitotic Cells (%): 72% and 75%
  Population Normal (%): 90%
  Population Pyknosed Nuclei (%): 2% and 3%
  Population Tubulin-Different-Phenotype (%): 12% and 19%
  Total Cell Count: 2887 and 2005
HEK-293T; [6]
  Population Apoptotic (%): 46% and 56%
  Population Fragmented Nuclei (%): 11% and 8%
  Population Healthy Nuclei (%): 83% and 85%
  Population Hoechst High Intensity Objects (%): 11%
  Population Membrane Permeable-Phenotype (%): 5% and 4%
  Population Mitochondria Different-Phenotype (%): 10% and 22%
  Population Mitotic Cells (%): 53% and 43%
  Population Normal (%): 88%
  Population Pyknosed Nuclei (%): 5% and 6%
  Population Tubulin-Different-Phenotype (%): 64% and 85%
  Total Cell Count: 1119 and 790
U2OS; [1]
  Population Healthy Nuclei (%): 70% and 88%
  Population Hoechst High Intensity Objects (%): 0%
  Population Membrane Permeable-Phenotype (%): 12% and 2%
  Population Mitochondria Different-Phenotype (%): 4% and 0%
  Population Mitotic Cells (%): 100% and 64%
  Population Normal (%): 100%
  Population Pyknosed Nuclei (%): 2% and 8%
  Population Tubulin-Different-Phenotype (%): 54% and 83%
U2OS; [2]
  Population Apoptotic (%): 50% and 68%
  Population Healthy Nuclei (%): 43% and 77%
  Population Hoechst High Intensity Objects (%): 0%
  Population Membrane Permeable-Phenotype (%): 25% and 15%
  Population Mitochondria Different-Phenotype (%): 7% and 20%
  Population Mitotic Cells (%): 50% and 31%
  Population Normal (%): 100%
  Population Pyknosed Nuclei (%): 16% and 15%
  Population Tubulin-Different-Phenotype (%): 55% and 43%
  Total Cell Count: 62 and 186
U2OS; [3]
  Population Apoptotic (%): 84% and 57%
  Population Healthy Nuclei (%): 91% and 65%
  Population Hoechst High Intensity Objects (%): 0%
  Population Membrane Permeable-Phenotype (%): 2% and 11%
  Population Mitochondria Different-Phenotype (%): 0% and 5%
  Population Mitotic Cells (%): 15% and 42%
  Population Normal (%): 100%
  Population Pyknosed Nuclei (%): 5% and 13%
